Source: PMC10613959 (Toxicological Sciences, 2023)
Read-outs that look alike come from different tables or passages of the source. Each block holds one molecule with its values, some of them ahead of it.

Columns and labels:
[1] = Blood partitioning assay for Rbp; type: in vitro ADME; conditions: both, human
Procedure, shortened: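 Fresh pooled mixed-gender human whole blood (lithium heparin) and reference plasma centrifuged from the same blood were each incubated with 5 µM test compound at 37°C, n = 3. Reactions were stopped at 0 and 60 min. Rbp was derived by LC-MS/MS from test compound concentration in control plasma versus whole-blood supernatant. Chlorthalidone 5 µM served as positive control.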

Cross filtration = type: in vitro ADME; conditions: both, human, pooled human plasma
Procedure, shortened: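 Modified cross-ultrafiltration: 10 µM test compound in pooled mixed-gender human plasma, 60 min at 37°C, n = 3, then ultrafiltered beside blank plasma. Each retentate was mixed into the partner filtrate and the regenerated samples analysed by LC-MS/MS. Warfarin 10 µM was positive control. Stability was checked at 60 min against non-incubated control. Recovery-corrected mean PPB from filtrate; Fup = 100 − PPB.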

[2] = Ex vivo skin penetration study of radiolabeled OMC; type: in vitro ADME; conditions: human skin; for Dermal delivery (Epidermis + Dermis + Receptor fluid), 14C-OMC / Dermis, distribution of 14C-OMC / Epidermis, distribution of 14C-OMC / Receptor fluid, distribution of 14C-OMC / Skin excess, distribution of 14C-OMC / Total recovery, 14C-OMC / Total strips (1–20), distribution of 14C-OMC: mean
Procedure, shortened: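 Dermatomed skin, 350–450 µm, in flow-through diffusion cells (1 cm2 area), unoccluded, surface at 32°C ± 1°C. Receptor fluid (5% w/w BSA, 0.9% NaCl) flowed at 1.5 ml/h and was collected hourly. Runs ended at 30 min, 1, 2, 4, 8 h (n = 5) or 24 h (n = 12). Up to 20 tape strips; epidermis heat-separated from dermis; compartments counted by scintillation. Dermal delivery = epidermis + dermis + receptor fluid.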

[3] = Metabolic stability in primary human hepatocytes in suspension; type: in vitro ADME; conditions: human, cryopreserved human hepatocytes in suspension (5 donor pool)
Procedure, shortened: (§1)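 Cryopreserved human hepatocytes (5-donor pool, 0.8 × 10^6 cells/ml) in Williams E medium (25 mM HEPES, 2 mM L-glutamine) were incubated with test compound at 0.1, 1 and 10 µM, 37°C, n = 3. Sampled at 0, 15, 60, 90, 180 and 240 min; solvent ≤0.5% DMSO or 1% ACN. Heat-inactivated hepatocytes were the negative control. Parent loss was measured by LC-MS. CLint = −k·V (k, slope of log concentration vs time; V, incubation volume/cell number).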

human hepatocytes = experiment: as above; type: in vitro ADME; conditions: human suspension hepatocytes; compared with Naloxone
Procedure, shortened: as §1

[4] = Skin absorption parameters; parameters: species or system human; conditions: Fitted
Procedure, shortened: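 A skin model in GastroPlus TCAT started from in silico predicted values for the vehicle, stratum corneum, epidermis and dermis. Its diffusivities and partition coefficients were fitted to skin penetration data: receptor-fluid time course where available, plus skin wash and layer distribution. Parameters were adjusted to minimise model–data difference and then used in the human dermal model. Vehicle/water partitioning is formulation-specific.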

[5] = Scaling of in vitro CLint to in vivo CLint and CLliver; parameters: species or system human; conditions: scaled from the mean in vitro CLint
Procedure, shortened: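 Mean in vitro hepatocyte CLint was scaled to in vivo CLint (l/h) using a scaling factor: million cells per gram of liver × grams of liver weight. In vivo CLint was then converted to hepatic clearance with two variations of the well-stirred liver model.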

[6] = PBK population simulation of plasma concentrations; parameters: species or system human
Procedure, shortened: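 GastroPlus population simulations reproduced the clinical designs. Lotion or non-aerosol spray, 2 mg/cm2 over 75% body surface, once at 0 h on day 1 and 4 times daily at 2-h intervals on days 2–4 (mixed multiple-dose profile). Alternatively, a 4% formulation over 90% body surface, about 22 mg/kg bw, in 3 male and 3 female subjects. Simulated-mean/observed-mean ratios for Cmax and AUC0−t; 10th–90th percentiles generated.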

[7] = human plasma, topical sunscreen, ref Matta et al., 2020, cited from earlier work
[8] = ref Shand, 1976; cited from earlier work

blood plasma ratio at 60 min, 5 µM [1]: 0.73
fraction unbound at 60 min, 10 µM (Cross filtration): 0.0004
dermal delivered fraction of the applied dose ([2]; all the conditions (30 min to 24 h), target dose 200 µg/cm^2): less than 0.5%
Dermal delivery (Epidermis + Dermis + Receptor fluid), 14C-OMC ([2]; terminated at 30 min): 0.10%
Dermis, distribution of 14C-OMC ([2]; terminated at 30 min): 0.004%
Epidermis, distribution of 14C-OMC ([2]; terminated at 30 min): 0.07%
Receptor fluid, distribution of 14C-OMC ([2]; terminated at 30 min): 0.02%
Skin excess, distribution of 14C-OMC ([2]; terminated at 30 min): 91.04%
Total recovery, 14C-OMC ([2]; terminated at 30 min): 91.65%
Total strips (1–20), distribution of 14C-OMC ([2]; terminated at 30 min): 0.51%
Dermal delivery (Epidermis + Dermis + Receptor fluid), 14C-OMC ([2]; terminated at 1 h): 0.06%
Dermis, distribution of 14C-OMC ([2]; terminated at 1 h): 0.01%
Epidermis, distribution of 14C-OMC ([2]; terminated at 1 h): 0.04%
Receptor fluid, distribution of 14C-OMC ([2]; terminated at 1 h): 0.003%
Skin excess, distribution of 14C-OMC ([2]; terminated at 1 h): 112.02%
Total recovery, 14C-OMC ([2]; terminated at 1 h): 112.38%
Total strips (1–20), distribution of 14C-OMC ([2]; terminated at 1 h): 0.30%
Dermal delivery (Epidermis + Dermis + Receptor fluid), 14C-OMC ([2]; terminated at 2 h): 0.11%
Dermis, distribution of 14C-OMC ([2]; terminated at 2 h): 0.005%
Epidermis, distribution of 14C-OMC ([2]; terminated at 2 h): 0.06%
Receptor fluid, distribution of 14C-OMC ([2]; terminated at 2 h): 0.04%
Skin excess, distribution of 14C-OMC ([2]; terminated at 2 h): 89.22%
Total recovery, 14C-OMC ([2]; terminated at 2 h): 90.06%
Total strips (1–20), distribution of 14C-OMC ([2]; terminated at 2 h): 0.73%
Dermal delivery (Epidermis + Dermis + Receptor fluid), 14C-OMC ([2]; terminated at 4 h): 0.12%
Dermis, distribution of 14C-OMC ([2]; terminated at 4 h): 0.01%
Epidermis, distribution of 14C-OMC ([2]; terminated at 4 h): 0.05%
Receptor fluid, distribution of 14C-OMC ([2]; terminated at 4 h): 0.06%
Skin excess, distribution of 14C-OMC ([2]; terminated at 4 h): 100.26%
Total recovery, 14C-OMC ([2]; terminated at 4 h): 100.75%
Total strips (1–20), distribution of 14C-OMC ([2]; terminated at 4 h): 0.37%
Dermal delivery (Epidermis + Dermis + Receptor fluid), 14C-OMC ([2]; terminated at 8 h): 0.20%
Dermis, distribution of 14C-OMC ([2]; terminated at 8 h): 0.01%
Epidermis, distribution of 14C-OMC ([2]; terminated at 8 h): 0.10%
Receptor fluid, distribution of 14C-OMC ([2]; terminated at 8 h): 0.09%
Skin excess, distribution of 14C-OMC ([2]; terminated at 8 h): 113.76%
Total recovery, 14C-OMC ([2]; terminated at 8 h): 114.46%
Total strips (1–20), distribution of 14C-OMC ([2]; terminated at 8 h): 0.50%
Dermal delivery (Epidermis + Dermis + Receptor fluid), 14C-OMC ([2]; terminated at 24 h): 0.28%
Dermis, distribution of 14C-OMC ([2]; terminated at 24 h): 0.02%
Epidermis, distribution of 14C-OMC ([2]; terminated at 24 h): 0.21%
Receptor fluid, distribution of 14C-OMC ([2]; terminated at 24 h): 0.06%
Skin excess, distribution of 14C-OMC ([2]; terminated at 24 h): 100.26%
Total recovery, 14C-OMC ([2]; terminated at 24 h): 100.96%
Total strips (1–20), distribution of 14C-OMC ([2]; terminated at 24 h): 0.41%
hepatocyte CLint [3]: 43.3 µL/min/1e6 cells
hepatocyte CLint at 10 µM [3]: 43.3 µL/min/1e6 cells
depletion in suspension hepatocytes (human hepatocytes): medium to fast depletion
Dermis diffusivity [4]: 1.0E−07 cm^2/s
Dermis/water partition coefficient [4]: 7.0E−01
Epidermis diffusivity [4]: 3.0E−08 cm^2/s
Epidermis/water partition coefficient [4]: 2.0E+01
Stratum corneum diffusivity [4]: 2.0E−10 cm^2/s
Stratum corneum/water partition coefficient [4]: 4.5E+02
Vehicle diffusivity [4]: 7.0E−12 cm^2/s
Vehicle/water partition coefficient ([4]; vehicle/formulation specific): 1.5E+05
In vivo CLint scaled [5]: 312.0 l/h/kg liver
AUC0 − t Fold Difference (Simulated Mean/Observed Mean) ([6]; Day 1): 1.5
Cmax Fold Difference (Simulated Mean/Observed Mean) ([6]; Day 1): 1.5
AUC0 − t Fold Difference (Simulated Mean/Observed Mean) ([6]; Day 4): 2.7
Cmax Fold Difference (Simulated Mean/Observed Mean) ([6]; Day 4): 1.3
Structure (SMILES): CCCCC(CC)COC(=O)C=Cc1ccc(OC)cc1 (centres unmarked) [OMC, octyl methoxycinnamate]
Observed AUC0 − t, Geometric mean ([7]; Day 1): 21.6 ng·h/mL
Observed AUC0 − t, Range ([7]; Day 1): 2.7 to 57.7 ng·h/mL
Observed Cmax, Range ([7]; Day 1): 0.6 to 5 ng/mL
Observed AUC0 − t, Geometric mean ([7]; Day 4): 103.4 ng·h/mL
Observed AUC0 − t, Range ([7]; Day 4): 45.1 to 213.5 ng·h/mL
Observed Cmax, Range ([7]; Day 4): 2.6 to 30.6 ng/mL

Structure (SMILES): CC(C)NCC(O)COc1cccc2ccccc12 (centres unmarked) [propranolol]
bound to plasma [8]: 90%–95
